Data on 33 compounds can be found in ChEMBL document CHEMBL1153959, “QSAR analysis of pyrazolidine-3,5-diones derivatives as Dyrk1A inhibitors” (Bioorg Med Chem Lett, 2009).

Usually IC50 stands for the concentration needed to halve the response being measured.

For test [1], the target named is Dual specificity tyrosine-phosphorylation-regulated kinase 1A (Mus musculus) (UniProt Q61214). Nature of the test: Inhibition of Dyrk1 autophosphorylation.
Another test is filed under the species Homo sapiens. As to the kind of experiment: Inhibition of human PKA at 10 uM. Set-up: scale not given: the % may be the effect or the level left. The gist of the method:
(§1)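 Each human kinase was assayed with ATP at that kinase's own Km value. Activity was expressed as a percentage of control incubations run without inhibitor. Values are means of duplicate determinations with SD.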

Test [2] concerns the target Dual specificity protein kinase CLK3 (Homo sapiens) (UniProt P49761). As to the kind of experiment: Inhibition of human CLK3 at 10 uM. Set-up: scale not given: the % may be the effect or the level left. The gist of the method: as §1
Test [3] has as its target MAP kinase-activated protein kinase 2 (Homo sapiens) (UniProt P49137). Nature of the test: Inhibition of human MAPK2 at 10 uM. Also noted: scale not given: the % may be the effect or the level left. The gist of the method: as §1
Test [4] has as its target Cyclin-dependent kinase 5/CDK5 activator 1 (Homo sapiens) (UniProt Q00535+Q15078). Nature of the test: Inhibition of human CDK5/p35 at 10 uM. Set-up: scale not given: the % may be the effect or the level left. The format is protein-complex assay. The gist of the method:
as §1

Test [5] addresses Protein kinase C alpha type (Homo sapiens) (UniProt P17252). As to the kind of experiment: Inhibition of human PKCalpha at 10 uM. Set-up: scale not given: the % may be the effect or the level left. The gist of the method:
as §1

Test [6] deals with T1, Dual specificity tyrosine-phosphorylation-regulated kinase 2 (Homo sapiens) (UniProt Q92630).
T1 sequence (whole entry): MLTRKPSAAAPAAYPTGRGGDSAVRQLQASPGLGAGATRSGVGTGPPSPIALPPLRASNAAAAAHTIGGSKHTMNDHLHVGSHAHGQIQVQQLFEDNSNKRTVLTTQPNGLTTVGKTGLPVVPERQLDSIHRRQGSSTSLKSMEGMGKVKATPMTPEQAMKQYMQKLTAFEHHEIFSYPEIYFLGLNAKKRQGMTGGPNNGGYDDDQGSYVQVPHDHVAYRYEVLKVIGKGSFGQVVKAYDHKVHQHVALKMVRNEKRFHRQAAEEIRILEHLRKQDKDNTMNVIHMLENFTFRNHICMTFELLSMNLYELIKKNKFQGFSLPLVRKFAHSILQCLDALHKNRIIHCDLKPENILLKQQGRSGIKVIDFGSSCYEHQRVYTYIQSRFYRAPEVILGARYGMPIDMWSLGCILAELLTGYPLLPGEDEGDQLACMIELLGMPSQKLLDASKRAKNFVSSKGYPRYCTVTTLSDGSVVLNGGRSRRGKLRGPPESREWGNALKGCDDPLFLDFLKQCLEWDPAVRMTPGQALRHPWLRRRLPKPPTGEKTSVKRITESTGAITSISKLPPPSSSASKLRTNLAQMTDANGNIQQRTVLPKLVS
Nature of the test: Inhibition of human DYRK2 at 10 uM. Also noted: scale not given: the % may be the effect or the level left. The gist of the method:
as §1

Test [7] concerns the target Mitogen-activated protein kinase 10 (Homo sapiens) (UniProt P53779). As to the kind of experiment: Inhibition of human JNK3 at 10 uM. Set-up: scale not given: the % may be the effect or the level left. The gist of the method:
as §1

Test [8] concerns the target Glycogen synthase kinase-3 beta (Homo sapiens) (UniProt P49841). As to the kind of experiment: Inhibition of human GSK3-beta at 10 uM. Set-up: scale not given: the % may be the effect or the level left. The gist of the method:
as §1

Sequence of Glycogen synthase kinase-3 beta (Homo sapiens) (P49841 whole entry, looked up): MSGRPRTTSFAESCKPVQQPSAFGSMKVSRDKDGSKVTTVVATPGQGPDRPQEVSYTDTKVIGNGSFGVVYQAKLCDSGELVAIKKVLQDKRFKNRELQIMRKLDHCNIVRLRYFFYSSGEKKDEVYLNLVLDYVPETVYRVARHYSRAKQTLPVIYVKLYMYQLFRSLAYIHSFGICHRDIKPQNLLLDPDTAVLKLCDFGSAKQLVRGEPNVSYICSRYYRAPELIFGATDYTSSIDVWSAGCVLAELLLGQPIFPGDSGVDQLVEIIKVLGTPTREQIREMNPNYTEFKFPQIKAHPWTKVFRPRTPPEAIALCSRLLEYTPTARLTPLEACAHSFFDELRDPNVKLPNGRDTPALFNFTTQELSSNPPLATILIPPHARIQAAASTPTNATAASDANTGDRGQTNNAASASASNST
Sequence of Cyclin-dependent kinase 5/CDK5 activator 1 (Homo sapiens) (Q00535 whole entry): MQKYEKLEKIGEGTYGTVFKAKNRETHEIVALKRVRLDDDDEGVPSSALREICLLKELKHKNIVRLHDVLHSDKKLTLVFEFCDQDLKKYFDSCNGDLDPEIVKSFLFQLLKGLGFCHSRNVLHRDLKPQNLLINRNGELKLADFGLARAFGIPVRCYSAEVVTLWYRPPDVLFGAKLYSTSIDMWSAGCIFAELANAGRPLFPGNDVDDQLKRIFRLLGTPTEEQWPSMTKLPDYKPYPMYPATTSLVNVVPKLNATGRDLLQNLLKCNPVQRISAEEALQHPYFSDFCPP
Sequence of Cyclin-dependent kinase 5/CDK5 activator 1 (Homo sapiens) (Q15078 99-307 partner limits assumed): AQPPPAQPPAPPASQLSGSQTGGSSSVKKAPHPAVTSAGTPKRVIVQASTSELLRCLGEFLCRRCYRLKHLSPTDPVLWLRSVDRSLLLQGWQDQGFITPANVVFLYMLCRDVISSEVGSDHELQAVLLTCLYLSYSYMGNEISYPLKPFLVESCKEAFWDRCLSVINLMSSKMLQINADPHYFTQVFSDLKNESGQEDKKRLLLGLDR
Sequence of MAP kinase-activated protein kinase 2 (Homo sapiens) (P49137 whole entry, looked up): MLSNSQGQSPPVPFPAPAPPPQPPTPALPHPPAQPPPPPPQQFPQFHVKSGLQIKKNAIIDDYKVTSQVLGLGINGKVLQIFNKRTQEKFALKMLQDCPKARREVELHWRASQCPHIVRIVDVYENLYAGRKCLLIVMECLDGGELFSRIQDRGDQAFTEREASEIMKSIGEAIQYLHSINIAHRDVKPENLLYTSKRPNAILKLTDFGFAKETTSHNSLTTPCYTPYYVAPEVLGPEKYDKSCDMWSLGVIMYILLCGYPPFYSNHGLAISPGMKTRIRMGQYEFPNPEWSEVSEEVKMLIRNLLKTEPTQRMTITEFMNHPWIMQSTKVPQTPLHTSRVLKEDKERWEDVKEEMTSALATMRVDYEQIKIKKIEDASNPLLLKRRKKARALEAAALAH
Sequence of Mitogen-activated protein kinase 10 (Homo sapiens) (P53779 whole entry): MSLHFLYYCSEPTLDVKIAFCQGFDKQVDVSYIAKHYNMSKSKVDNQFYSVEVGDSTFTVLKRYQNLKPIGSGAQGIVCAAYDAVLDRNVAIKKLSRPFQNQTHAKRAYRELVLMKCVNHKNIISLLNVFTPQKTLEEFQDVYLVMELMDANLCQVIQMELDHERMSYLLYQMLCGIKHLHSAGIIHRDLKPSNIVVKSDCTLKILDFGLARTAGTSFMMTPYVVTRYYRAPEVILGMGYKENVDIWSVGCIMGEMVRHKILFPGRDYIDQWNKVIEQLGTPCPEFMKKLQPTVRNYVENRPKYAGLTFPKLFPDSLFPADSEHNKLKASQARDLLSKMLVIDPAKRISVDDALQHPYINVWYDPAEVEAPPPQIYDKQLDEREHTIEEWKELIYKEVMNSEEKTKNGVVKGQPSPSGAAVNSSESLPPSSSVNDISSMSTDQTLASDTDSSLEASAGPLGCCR
Sequence of Dual specificity protein kinase CLK3 (Homo sapiens) (P49761 whole entry, looked up): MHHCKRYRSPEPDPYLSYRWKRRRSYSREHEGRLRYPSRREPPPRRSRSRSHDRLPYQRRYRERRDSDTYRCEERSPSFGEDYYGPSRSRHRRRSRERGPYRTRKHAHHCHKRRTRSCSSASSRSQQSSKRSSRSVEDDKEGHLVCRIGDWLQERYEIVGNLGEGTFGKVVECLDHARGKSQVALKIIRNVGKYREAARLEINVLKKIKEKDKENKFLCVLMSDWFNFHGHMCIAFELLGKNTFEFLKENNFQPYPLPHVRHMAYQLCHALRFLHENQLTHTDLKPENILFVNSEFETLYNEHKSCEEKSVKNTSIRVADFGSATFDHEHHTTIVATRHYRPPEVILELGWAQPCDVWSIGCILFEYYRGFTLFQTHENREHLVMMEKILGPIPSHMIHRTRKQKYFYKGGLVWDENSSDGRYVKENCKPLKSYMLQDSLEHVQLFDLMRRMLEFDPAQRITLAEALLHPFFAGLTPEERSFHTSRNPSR

On to `COc1ccccc1/C=C1\C(=O)NN(c2ccc(C#N)cc2)C1=O`, for which, in [1], the IC50 is 40 µM.

In turn, `COc1ccc(N2NC(=O)/C(=C\c3cccc(Cl)c3Cl)C2=O)cc1` returned an IC50 in test [1] above 50 µM.

In test [1], `COc1ccccc1/C=C1\C(=O)NN(c2ccc(F)cc2)C1=O` came in with an IC50 above 50 µM.

`O=C1NN(c2ccc(Cl)c(Cl)c2)C(=O)/C1=C/c1ccc(Cl)cc1` gave an IC50 in test [1] of 20 µM.

In test [1], `COc1ccc(N2NC(=O)/C(=C\c3ccc(OC)c(O)c3)C2=O)cc1` came in with an IC50 above 50 µM.

Consider `O=C1NN(c2ccc(Cl)c(Cl)c2)C(=O)/C1=C/c1ccccc1F`, for which the IC50 in test [1] is above 50 µM.

`COc1ccc(/C=C2\C(=O)NN(c3ccc(Cl)c(Cl)c3)C2=O)cc1O` gave a 50% inhibitory concentration (IC50) in [1] above 50 µM.

Compound `O=C1NN(c2ccc(Cl)c(Cl)c2)C(=O)/C1=C/c1ccc(O)cc1` returned an IC50 in test [1] of 2.5 µM.

In test [1], `O=C1NN(c2ccc(Cl)c(Cl)c2)C(=O)/C1=C/c1cc(O)cc(O)c1` registered an IC50 above 50 µM.

Consider `O=C1NN(c2ccc(Cl)c(Cl)c2)C(=O)/C1=C/c1cccc(Cl)c1Cl`, for which, in test [1], the IC50 turned out to be 15 µM.

For `COc1ccc(/C=C2\C(=O)NN(c3ccc(Cl)c(Cl)c3)C2=O)cc1`, the IC50 in test [1] is above 50 µM.

In test [1], `COc1ccc(/C=C2\C(=O)NN(c3ccc(Cl)c(Cl)c3)C2=O)cc1OC` displayed an IC50 above 50 µM.

In test [1], `O=C1NN(c2ccc(Cl)c(Cl)c2)C(=O)/C1=C/c1ccccc1` gave an IC50 above 50 µM.

In [1], `COc1ccc(/C=C2\C(=O)NN(c3ccc(Cl)c(Cl)c3)C2=O)c(OC)c1` registered an IC50 above 50 µM.

In the case of `COc1ccc(N2NC(=O)/C(=C\c3ccccc3OC)C2=O)cc1`, the IC50 in test [1] is above 50 µM.

Compound `O=C1NN(c2ccc(Cl)c(Cl)c2)C(=O)/C1=C/c1c(Cl)cccc1Cl` yielded an IC50 in test [1] above 50 µM.

In [1], `COc1ccc(N2NC(=O)/C(=C\c3cc(OC)cc(OC)c3)C2=O)cc1` returned an IC50 above 50 µM.

Regarding `COc1ccccc1/C=C1\C(=O)NN(c2ccc(Cl)c(Cl)c2)C1=O`, the IC50 in [1] was above 50 µM.

`COc1cc(/C=C2\C(=O)NN(c3ccc(Cl)c(Cl)c3)C2=O)ccc1O` gave an IC50 in [1] of 2.5 µM.

Turning to `COc1cc(/C=C2\C(=O)NN(c3ccc(Cl)c(Cl)c3)C2=O)cc(OC)c1O`, the IC50 in test [1] is above 50 µM.

For the compound `O=C1NN(c2ccc(Cl)c(Cl)c2)C(=O)/C1=C/c1ccc(O)c([N+](=O)[O-])c1`, the Activity in the test filed under Homo sapiens is 72%; in test [2] it was 75%; in test [3] it was 105%; in [4], 91%; in test [5] it was 82%; in [6] it was 17%. For the same compound, the Activity was 94% in [7] and 102% in test [8]. Half-maximal inhibition in test [1] (IC50) required 0.6 µM.

In [1], `COc1ccc(N2NC(=O)/C(=C\c3ccc(O)c(OC)c3)C2=O)cc1` had an IC50 of 1.2 µM.

For `O=C1NN(c2ccc(Cl)c(Cl)c2)C(=O)/C1=C/c1ccc(F)c(F)c1`, half-maximal inhibition in [1] (IC50) was put at 5 µM.

`COc1cccc(/C=C2\C(=O)NN(c3ccc(Cl)c(Cl)c3)C2=O)c1` returned an IC50 in test [1] above 50 µM.

In the case of `COc1ccc(N2NC(=O)/C(=C\c3cccc(OC)c3)C2=O)cc1`, in test [1], the IC50 is above 50 µM.

Take `COc1cc(/C=C2\C(=O)NN(c3ccc(C#N)cc3)C2=O)ccc1O`: the Activity in the test filed under Homo sapiens is 69%; in [2], 93%; in test [3], 110%; in [4], 104%; in test [5], 77%; in test [6], 78%. For the same compound, the results for the Activity in test [7] and in [8] were 93% and 76%, respectively. This compound also gave an IC50 in test [1] of 0.6 µM.

In turn, `O=C1NN(c2ccc(Cl)c(Cl)c2)C(=O)/C1=C/c1ccccc1[N+](=O)[O-]` displayed an IC50 in test [1] above 50 µM.

Turning to `O=C1NN(c2ccc(Cl)c(Cl)c2)C(=O)/C1=C/c1ccccc1Cl`, the IC50 in [1] stood at 20 µM.

As to `COc1ccc(N2NC(=O)/C(=C\c3cc(O)cc(O)c3)C2=O)cc1`, the IC50 in [1] is above 50 µM.

In test [1], `COc1ccc(N2NC(=O)/C(=C\c3cc(OC)c(O)c(OC)c3)C2=O)cc1` displayed an IC50 above 50 µM.

In test [1], `COc1ccc(/C=C2\C(=O)NN(c3ccc(C#N)cc3)C2=O)cc1O` came in with an IC50 above 50 µM.

In turn, `COc1cc(/C=C2\C(=O)NN(c3ccc(Cl)c(Cl)c3)C2=O)cc(OC)c1` yielded an IC50 in test [1] of 20 µM.

Turning to `COc1ccc(N2NC(=O)/C(=C\c3ccccc3F)C2=O)cc1`, in test [1], the IC50 is above 50 µM.
